In the library only some 1.6% were active in any assay of this set; here they are far more common.
HMGR II inh: inhibitors of class II HMG-CoA reductase from Enterococcus faecalis; purified E. faecalis HMGR, NADPH absorbance 340 nm kinetic; inhibition, % at 10 µM; 0.41% of 190,000 active;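 active means inhibition above a set limit, the median over all tested compounds plus 3 SD, cut at about 9.5% in these data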;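 further: enzyme runs in reverse so mevalonate oxidation gives rising NADPH absorbance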
p47phox inh: inhibitors of human p47phox binding; P14598; p47phox/p22phox peptide binding, fluorescence polarization, 2 h; inhibition, % at 24.7 µM; 0.53% of 220,000 active; AID 1274;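 active means inhibition above about 30%, limit read from the data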
ABCG2 block: blocks JC-1 efflux by human ABCG2 transporter | AID 1325 | inhibition, % at 6.6 µM | IgMXP3 cells, flow cytometry | Q9UNQ0 | 0.1% of 190,000 active;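 active means inhibition above 80%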
Target sequence (Q9UNQ0 whole entry, looked up): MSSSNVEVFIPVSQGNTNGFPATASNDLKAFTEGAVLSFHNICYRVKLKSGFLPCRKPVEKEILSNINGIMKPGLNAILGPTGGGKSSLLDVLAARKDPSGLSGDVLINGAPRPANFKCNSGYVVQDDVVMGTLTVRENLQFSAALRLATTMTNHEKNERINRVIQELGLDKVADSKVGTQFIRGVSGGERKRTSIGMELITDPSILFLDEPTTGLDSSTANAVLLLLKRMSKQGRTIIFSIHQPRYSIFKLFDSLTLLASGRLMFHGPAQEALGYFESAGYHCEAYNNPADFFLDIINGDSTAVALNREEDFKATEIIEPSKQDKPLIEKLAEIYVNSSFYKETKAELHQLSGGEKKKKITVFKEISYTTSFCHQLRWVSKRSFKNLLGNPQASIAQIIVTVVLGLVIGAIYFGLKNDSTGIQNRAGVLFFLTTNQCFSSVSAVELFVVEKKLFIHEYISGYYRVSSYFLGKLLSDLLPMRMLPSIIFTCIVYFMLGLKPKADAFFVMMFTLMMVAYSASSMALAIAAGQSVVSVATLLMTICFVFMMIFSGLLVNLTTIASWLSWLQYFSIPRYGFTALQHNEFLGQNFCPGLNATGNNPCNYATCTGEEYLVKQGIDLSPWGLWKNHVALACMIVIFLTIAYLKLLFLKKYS
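Test system: IgMXP3 (ABCG2) plus far-red-tagged CCRF-Adr (ABCB1) cells / Amount: 3 million cells/mL in well / Reagent: JC-1 transporter substrate / Timing: 10 min compound exposure, 25 °C / Signal: flow cytometry, 530 nm JC-1 signal / Read-out: percent efflux inhibition, scaled nicardipine 100% to DMSO 0% / Benchmarks: nicardipine as high control, DMSO as low control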
Diaphorase act: counter-screen for diaphorase-based assays: diaphorase activators and chemical reducers | Diaphorase/resazurin coupled assay, resorufin fluorescence, 16 min; stronger effect = higher value; 1 = vehicle wells, 0 = NADH-free wells | activation factor at 20 µM | 0.005% of 190,000 active | AID 1229;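 active means diaphorase activity raised at least twofold by the compound at 20 µM; inactive means activation factor below 2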
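Material: Clostridium kluyveri diaphorase, purified enzyme; Quantity: enzyme 0.07 U/mL final; Medium: HEPES pH 7.4 buffer with MgCl2 and Tween 20; Dosing: single compound dose of 20 µM, 1% DMSO final; Schedule: 16 min reaction at room temperature; Measured by: red resorufin fluorescence at 544/590 nm excitation/emission.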
ABCB1 inh: inhibitors of human ABCB1 transporter, ABCG2 counter-screen. P08183. CCRF-Adr cells, JC-1 efflux, flow cytometry. inhibition, % at 6.6 µM. 0.067% of 190,000 active. AID 1326; in the data active means inhibition above about 40%;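 further: higher value means more JC-1 retained so stronger ABCB1 efflux block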
Diaphorase inh: inhibits diaphorase or chemically oxidizes, flagging diaphorase assay artifacts; 0.69% of 190,000 active; diaphorase resazurin-to-resorufin fluorescence, NADH, 16 min; bacterial (C. kluyveri) enzyme, not human; inhibition, % at 20 µM;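 active means primary screen inhibition at 20 µM above a set limit, cut at about 50% in these data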
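System: Bacterial diaphorase enzyme (C. kluyveri) | Incubation: 16-min room-temperature incubation before reading | Benchmarks: No-NADH positive control and DMSO neutral control | Measured by: Resorufin fluorescence 544/590 nm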
Of the large screens only hits and unclear results are named; the others gave an inactive call.

CC(C(=O)O)n1c(C(F)(F)F)nc2ccccc21 (stereo unspecified)	none
N#CC(c1nc2ccccc2nc1N1CCCC1)S(=O)(=O)c1ccccc1 (stereo unspecified)	Diaphorase inh 53.2
N#Cc1cnc(Sc2ccccc2)nc1	none
NC(=O)c1ccc(-n2nnnc2SCc2ccccc2)cc1	none
CN(CC(=O)NCCCN1CCOCC1)S(=O)(=O)c1ccc(Br)cc1	none
COc1ccc(OC)c(S(=O)(=O)N2CCC(C(=O)Nc3ccc(C)c(C)c3)CC2)c1	none
CCOc1ccc(C2Nc3cccc4cccc(c34)N2)cc1OC	Diaphorase inh 65 (no result: HMGR II inh)
CC(C)(C)OC(=O)[C@H](Cc1ccccc1)NC(=O)c1nc[nH]c1C(=O)NC1CCN(C(=O)OC(C)(C)C)CC1	Diaphorase inh 52 (no result: p47phox inh)
COC(=O)c1sc(-c2ccccc2)cc1NC(C)=O	none
Fc1ccccc1-c1nc2ccccc2[nH]1	none
Cc1ccc2[nH]c3c(c2c1)CCc1cn[nH]c1-3	Diaphorase inh 70
CC(=O)N1CC(=O)N(Cc2ccccc2)/C(=C/c2ccccc2)C1=O	p47phox inh 134
Cc1cc(N2CCN(C)CC2)nc2ccc(NC(=S)N3CCCCC3)cc12	none
Cc1ccc(-n2c(Cc3cccs3)nnc2SCC(=O)Nc2ccc(F)c(F)c2)cc1	p47phox inh 75
CCO[C@H]1OC(C(=O)Nc2ccccc2)=C[C@@H](c2ccc(Br)cc2)[C@@H]1CCCO	none
COc1ccccc1NC(=O)c1c(Nc2ccccc2C)sc(C(=O)Nc2cccc(Cl)c2)c1N	none
COc1c(Cl)cc(C(=O)NN)cc1Cl	none
CC1(C)CNc2cc(N)ccc2S1	Diaphorase inh 72
CC(C)CCNC(=O)c1c[nH]c2ccc(S(=O)(=O)N3CCC4(CC3)OCCO4)cc2c1=O	none
CC1(OC(=O)C2CCCC2)C(=O)C=C2C=C(c3ccsc3)N(CCCCO)C=C2C1=O (stereo unspecified)	p47phox inh 30 (no result: HMGR II inh, ABCG2 block, Diaphorase act, ABCB1 inh, Diaphorase inh)
S=C(Nc1cccnc1)Nc1cccc2cnccc12	Diaphorase inh 62
COc1ccc(/C=N/NC(=O)c2ccc(C)cc2)cc1CN1CCN(c2ccc(F)cc2)CC1	none
C=CCOc1ccc(CNc2ccc3[nH]c(=O)[nH]c3c2)cc1OC	Diaphorase inh 94
COc1ccc(/C=N\NC(=O)c2cc(O)c(O)c(O)c2)cc1CN1CCN(c2ccc(F)cc2)CC1	Diaphorase inh 63
COc1ccc(-c2ccc(SCC(=O)c3ccccc3)nn2)cc1OC	HMGR II inh 11 (no result: p47phox inh)
Cc1cc(NC(=O)c2coc(=O)c(Br)c2)ccc1C(C)C	p47phox inh 37 (no result: HMGR II inh, ABCG2 block, Diaphorase act, ABCB1 inh, Diaphorase inh)
CCOC(=O)N1CCC(NC(=O)c2ccc3c(c2)N(Cc2ccc(F)cc2)CCS3)CC1	none
Cc1ccc(CCN2CC(C(=O)NCCCN3CCCCCC3)CC2=O)cc1 (stereo unspecified)	p47phox inh 38
Oc1ccc(/C=N/Nc2nc(N3CCCC3)nc(N3CCCC3)n2)cc1O	Diaphorase inh 71.6
Nn1cc(-c2ccccc2)nc1SCC(=O)N1CCN(S(=O)(=O)c2ccc(Cl)cc2)CC1	Diaphorase inh 54
Cn1c(=O)c(C(=S)NC(=O)C2CC2)c(N)n(Cc2ccccc2)c1=O	Diaphorase inh 65.9
Cc1cc(-c2ccc([N+](=O)[O-])cc2)nc2ccccc12	none
CC(=O)N(\C=C/C=C/C=C1\Sc2ccccc2C1=O)c1ccccc1	Diaphorase inh 53
COc1ccc(C(=O)NCC(=O)N2CCc3ccccc3C2)cc1	p47phox inh 79
CCOC(=O)C1=C(c2ccccc2)NC(=O)NC1c1cc(Cl)c(O)c(OC)c1 (stereo unspecified)	none
COc1cc(C(Nc2ccccn2)c2ccc3ccc(C)nc3c2O)cc(OC)c1O (stereo unspecified)	Diaphorase inh 63
O=C(CN1CCC(NC(=O)c2ccc(F)cc2)CC1)NCc1ccccc1F	p47phox inh 50
CC1=C(C)/C(=N\OS(=O)(=O)c2ccccc2)C=CC1=O	Diaphorase inh 100
CC[n+]1c(C)n(-c2ccccc2)c2ccc(C(=O)OC)cc21	HMGR II inh 16
O=C(c1ccccc1Cl)N1CCc2ccccc2C1	none
O=C(NCc1ccco1)C(=O)NCC1OCCN1S(=O)(=O)c1ccc(Br)cc1 (stereo unspecified)	none
O=C(CS(=O)(=O)c1ccccc1)Nc1nc(-c2ccc(F)cc2)cs1	none
Oc1ccc(CNc2ccccc2)c2cccnc12	Diaphorase inh 86
C[C@](N)(Cc1ccc(O)c(O)c1)C(=O)O	none
CCOc1ccc(OCC)c(S(=O)(=O)NCc2ccc3c(c2)OCO3)c1	p47phox inh 66
CCOC(=O)C1=C(c2ccccc2)NC(N)=NC1c1ccc(OCc2ccc(Cl)cc2)c(OC)c1 (stereo unspecified)	p47phox inh 70.7 (no result: HMGR II inh, ABCG2 block, Diaphorase act, ABCB1 inh, Diaphorase inh)
COc1ccc(C(=O)CSc2nnc(-c3ccco3)c(-c3ccco3)n2)cc1	Diaphorase inh 61.7
O=C(COc1cc(O)c2c(=O)cc(-c3ccccc3)oc2c1)c1ccc(F)cc1	p47phox inh 32
COC(=O)c1ccc(NC(=O)Nc2ccccc2C)cc1	none
O=S(=O)(Nc1cccc(C(F)(F)F)c1)c1cccnc1	none
Cc1ccc(O)c(NC2=C(Cl)C(=O)N(Cc3ccccc3)C2=O)c1	Diaphorase inh 50.9
CN=c1scc(C)n1/N=C/c1ccc(O)c(O)c1O	Diaphorase inh 76
CCc1ccc(-c2csc(NC(=O)C3CC(=O)N(c4ccc5c(c4)OCCO5)C3)n2)cc1 (stereo unspecified)	none
COc1cc(C)nc(Oc2ccc(OCc3ccccc3)nn2)n1	none
COc1cc(/C=C2\C(=O)NN(c3ccccc3)C2=O)cc([N+](=O)[O-])c1O	none
O=C(NNC(=O)C(O)(c1ccccc1)c1ccccc1)C1CC1	HMGR II inh 11
Cc1ccc(S(=O)(=O)Nc2cccc3ncccc23)cc1	none (no result: HMGR II inh, ABCG2 block, Diaphorase act, ABCB1 inh, Diaphorase inh)
CCOC1=C/C(=C/c2c(N)n3nc(-c4ccccc4)sc3nc2=O)C=CC1=O	Diaphorase inh 69
CN(C(=O)c1ccccc1)C1(C)CCS(=O)(=O)C1 (stereo unspecified)	none
CCCSC1=N/C(=C\c2ccc([N+](=O)[O-])o2)C(=O)S1	none
CCc1cc2c(=O)n(CCC(C)C)c(=S)[nH]c2s1	Diaphorase inh 55.6
COc1ccccc1Nc1nnc(SCc2nnc(-c3cc(OC)c(OC)c(OC)c3)o2)s1	Diaphorase inh 50
CC(Oc1ccc(Br)cc1)c1nc2c3ccccc3nc(=S)n2[nH]1 (stereo unspecified)	Diaphorase inh 85
COc1ccc(C(=O)N2CCC(C(=O)Nc3ccccc3C)CC2)cc1OC	HMGR II inh 10
CCCCCCC(C)n1[nH]c(=O)c2c(C)cc(=O)[nH]c21 (stereo unspecified)	none
O=C(CCc1nc(-c2cccs2)no1)NCc1ccc(F)cc1Cl	none
Cc1cc(C(F)(F)F)nn1CC(=O)NCc1ccco1	none
CCOC(=O)CSc1nnc(NC(=O)c2cc([N+](=O)[O-])cc([N+](=O)[O-])c2)s1	p47phox inh 36
O=C(c1cc2nc(-c3cccs3)cc(C(F)(F)F)n2n1)N1CCCc2ccccc21	ABCG2 block 100
